# RGS4 pot: RGS4 potentiators or activators, primary screen, cell-based, HEK293 M3R inducible RGS4, calcium flux; carbachol calcium flux Fluo4; hits give low values; B-score at 10 µM; 310,000 compounds, 0.92% hits;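 active means B-score of the integrated calcium signal more than 4 SD below the library mean, with starting fluorescence not abnormally high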;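 further: negative B-score means reduced calcium response which marks RGS4 activation or potentiation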
#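 Detection: kinetic calcium fluorescence imaging with Fluo4-AM dye, 2 µM / Material: HEK293 cells with stable M3R and inducible RGS4 / Schedule: recording 10 s baseline at 1 Hz, 100 s post-agonist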
# RGS4 inh: RGS4 inhibitors, primary screen, cell-based, HEK293 M3R inducible RGS4, calcium flux; B-score at 10 µM; Fluo-4 calcium flux; hits give high values; triggered by carbachol at its EC20; 310,000 compounds, 0.45% hits; Regulator of G-protein signaling 4 (Homo sapiens), P49798;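 active means B-score, a plate-corrected calcium signal, over three deviations above library mean, with baseline fluorescence within five deviations of library mean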;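 further: RGS4 expression induced by doxycycline in cells with stable M3 receptor; B-score is computed from the integrated fluorescence ratio over baseline after carbachol; higher B-score means a larger calcium signal and so more RGS4 inhibition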
# Target sequence (P49798 whole entry, looked up): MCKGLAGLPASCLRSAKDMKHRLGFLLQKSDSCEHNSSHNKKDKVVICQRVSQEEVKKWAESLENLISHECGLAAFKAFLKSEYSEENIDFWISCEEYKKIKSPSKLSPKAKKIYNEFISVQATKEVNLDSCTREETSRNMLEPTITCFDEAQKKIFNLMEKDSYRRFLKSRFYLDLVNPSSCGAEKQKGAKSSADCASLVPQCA
# MrgX1 ag: agonists of human MrgX1 receptor, primary screen, HEK293 cells, Fluo-4 calcium flux. Mas-related G-protein coupled receptor member X1 (Homo sapiens), Q96LB2. Fluo-4 calcium fluorescence, agonist mode; hits give high values. B-score at 10 µM. 310,000 compounds, 0.44% hits. AID 588627, 2011;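 active means calcium response B-score plate-corrected fluorescence ratio at least 3 library SD, with starting fluorescence B-score inside 5 SD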
# Target sequence (Q96LB2 whole entry, looked up): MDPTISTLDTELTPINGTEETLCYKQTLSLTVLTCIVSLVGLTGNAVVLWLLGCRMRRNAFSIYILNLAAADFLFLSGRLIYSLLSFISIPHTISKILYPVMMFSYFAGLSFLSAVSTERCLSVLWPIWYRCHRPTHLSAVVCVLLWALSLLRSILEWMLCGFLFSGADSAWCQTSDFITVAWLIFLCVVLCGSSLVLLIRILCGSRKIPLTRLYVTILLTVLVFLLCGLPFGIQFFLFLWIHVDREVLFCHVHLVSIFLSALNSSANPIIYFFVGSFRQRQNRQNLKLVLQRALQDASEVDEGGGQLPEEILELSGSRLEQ
#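 Assay system: MrgX1-expressing HEK293 cells / Amount: fifteen thousand cells per well / Doses: test compound in the initial addition of three / Timing: cells plated overnight, dye loaded 0.5 h 37 °C, 0.5 h room temperature / Technique: kinetic calcium dye fluorescence, Fluo-4 NW / Control set: positive and negative controls per plate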
# MrgX1 antag: antagonists of human MrgX1 receptor, primary screen, HEK293 cells, Fluo-4 calcium flux; B-score at 10 µM; 310,000 compounds, 1.3% hits; BAM8-22 antagonism; hits give low values; Mas-related G-protein coupled receptor member X1 (Homo sapiens), Q96LB2;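 active means calcium-response B-score plate-corrected more than 3 library SD below zero, starting fluorescence within 5 deviations, no agonist response on first addition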;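 further: peak minus trough fluorescence over baseline after final BAM8-22 challenge near maximal dose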
# MrgX1 PAM: positive allosteric modulators of MrgX1, primary screen, HEK293 cells, Fluo-4 calcium flux. Mas-related G-protein coupled receptor member X1 (Homo sapiens), Q96LB2. FDSS; hits give high values. B-score at 10 µM. 310,000 compounds, 0.63% hits. AID 588675, 2011;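 active means plate-corrected calcium response at least 3 library SD above typical, normal starting fluorescence, not activating the receptor alone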;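 further: compound read alongside a low EC10 to EC30 dose of BAM8-22 agonist; peak minus trough fluorescence over baseline measured at the second addition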
# Hep lipid drop: inhibitors of hepatocyte lipid droplet formation, primary screen, imaging, high-throughput imaging, BODIPY stain | AML12 mouse hepatocytes, oleate lipid droplets | inhibition, % at 6.5 µM | 240,000 compounds, 0.4% hits;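 active means lipid droplet intensity inhibited by at least 50%, with more than 500 cells counted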
#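 Assay system: AML12 mouse liver cells | Compound dosing: One dose, 6.5 µM compound | Read-out basis: Droplet intensity reduction, % inhibition | Measured by: Fluorescence imaging, 20x objective, two fields per well | Schedule: Overnight treatment with compound plus oleate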
# MrgX1 ant reconf: MrgX1 receptor antagonists, duplicate retest, confirmation, HEK293 cells, Fluo-4 calcium flux | shares compounds with MrgX1 antag | BAM8-22 calcium flux; hits give low values | remaining BAM8-22 calcium response % of control (hits give low values), % at 10 µM | 2,300 compounds, 19% hits;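 active means remaining agonist calcium response no higher than 100% minus 3 SD of agonist-only control wells, with starting fluorescence near control levels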;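 further: agonist BAM8-22 given at a near maximal EC90 to ECmax level; peak minus minimum fluorescence divided by baseline after agonist addition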
# HEK293 Ca flux: nonspecific calcium signal in parental HEK293, confirmation, counter-screen for MrgX1 antagonist project, parental HEK293 cells, Fluo-4 calcium flux; AID 624111, 2012; 4,000 compounds, 2% hits; fluorescence ratio F(max-min)/F0 at 10 µM; shares compounds with MrgX1 antag; Fluo-4 calcium fluorescence, FDSS;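 active means duplicate-averaged calcium fluorescence ratio at least three times the standard deviation of buffer wells, a nonspecific response in parental cells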
# HEK293 Ca counter: calcium response in parental HEK293 cells, primary screen, counter-screen for MrgX1 allosteric activator project, cell-based, Fluo-4 calcium flux, duplicate; shares compounds with MrgX1 antag; Fluo-4 fluorescence ratio; hits give high values; fluorescence ratio F(max-min)/F0 at 10 µM; 4,000 compounds, 0.4% hits; AID 624114, 2012;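 active means calcium fluorescence ratio, averaged over duplicates, at least 3 SD of the buffer-well ratio, meaning a nonspecific response in receptor-free cells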;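 further: untransfected parental HEK293 lacking MrgX1 used as counterscreen for MrgX1 allosteric activators; fluorescence change taken during the second addition on a kinetic imager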
# HEK293 Ca cntr2: calcium response in parental HEK293 cells, primary screen, counter-screen for MrgX1 agonist project, cell-based, Fluo-4 calcium flux, duplicate, agonist mode. 4,000 compounds, 8.7% hits. AID 624115, 2012. shares compounds with MrgX1 antag. fluorescence ratio F(max-min)/F0 at 10 µM. Fluo-4 calcium fluorescence (FDSS); hits give high values;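 active means calcium fluorescence ratio at least three times the spread of buffer wells, meaning a non-specific response in parental cells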
# A number is an active result; i = inactive; nt = no result shown. Only some compounds are listed: those with a hit (about 3.8% of all), similar ones and a draw of the others.
SMILES,RGS4 pot,RGS4 inh,MrgX1 ag,MrgX1 antag,MrgX1 PAM,Hep lipid drop,MrgX1 ant reconf,HEK293 Ca flux,HEK293 Ca counter,HEK293 Ca cntr2
O=C(CSc1nnc(NC(=O)c2c(F)cccc2F)s1)Nc1ccc(F)cc1,i,i,i,-6.23,i,i,i,i,i,i
O=C(NNC(=O)C1CCCCC1)c1ccncc1,i,i,i,i,i,nt,nt,nt,nt,nt
COc1cc(C(=O)Oc2ccccc2)ccc1OCc1c(C)noc1C,i,i,i,-5.96,i,nt,i,i,i,i
Cc1ccc(S(=O)(=O)c2ccc(Cl)cc2)cc1S(=O)(=O)N(C)CC(=O)O,i,i,i,-5.93,i,i,i,i,i,i
Cc1cc(C)cc(C(=O)Nc2ccc(N3CCN(S(C)(=O)=O)CC3)cc2)c1,i,i,i,i,i,i,nt,nt,nt,nt
COc1ccc(C(c2c(O)nc(SC)n(C)c2=O)c2c(O)nc(SC)n(C)c2=O)cc1O,i,i,i,-7.35,i,i,i,i,i,i
CCC(C(=O)NCc1ccco1)N(C(=O)CNS(=O)(=O)c1ccccc1)c1ccccc1C (stereo not drawn),i,i,i,i,i,i,nt,nt,nt,nt
CCOc1ccc(S(=O)(=O)N2CCCC(C(=O)N3CCCC3)C2)cc1 (stereo not drawn),i,i,i,i,i,i,nt,nt,nt,nt
COc1ccccc1OC(C)C(=O)Nc1nc(-c2ccc(S(=O)(=O)N3CCOCC3)cc2)cs1 (stereo not drawn),i,i,i,i,i,nt,nt,nt,nt,nt
O=S(=O)(NCc1cccs1)c1ccc(Br)cc1,i,i,i,i,i,i,nt,nt,nt,nt
O=C(Nc1ccc(C(=O)N2CCCCC2)cc1)c1ccccc1Br,i,i,i,-5.62,i,i,i,i,i,i
CCN(CC)S(=O)(=O)c1cccc(-c2nnc(SCC(N)=O)n2C)c1,i,i,i,-6.71,i,i,84.5%,i,i,i
Cc1cccc(C(=O)OCC(=O)N(CC(C)C)c2c(N)n(Cc3ccccc3)c(=O)[nH]c2=O)c1O,i,i,i,i,i,nt,nt,nt,nt,nt
COc1ccc(/C=C2/C(=N)N3N=C(CC(=O)N4CCCC4)SC3=NC2=O)cc1OC,i,i,i,i,i,i,nt,nt,nt,nt
Oc1c(Cl)cc(Cl)cc1/C=C/c1ccc2cccc(O)c2n1,i,i,i,-7.73,i,i,i,i,i,i
CCN(CC)S(=O)(=O)c1ccc(C(=O)Nc2cc3oc4ccccc4c3cc2OC)cc1,i,i,i,-6.8,i,i,i,i,i,i
CC(=O)NC(=S)Nc1ccccc1C(=O)NC1CCCCC1,i,i,i,-8.34,i,i,i,i,i,i
Cc1cccnc1NC(=S)NC(=O)c1cncc(Br)c1,i,i,i,-4.55,i,nt,i,i,i,i
CC(=O)Nc1ccc(Sc2ncccc2C(=O)Nc2ccc(OC(F)(F)F)cc2)cn1,i,i,i,-10,i,i,i,i,i,i
COc1cccc(CNc2nc(SC)ncc2CO)c1,i,i,i,-4.77,i,i,80.3%,i,i,i
CC(C)[C@H](NS(=O)(=O)c1ccc(Cl)cc1)C(=O)OCC(=O)NCCN1C(=O)CSC1=O,i,i,i,i,i,i,nt,nt,nt,nt
O=C(CNC(=O)c1cccc(Cl)c1)NCCCSc1ccccc1,i,i,i,i,i,nt,nt,nt,nt,nt
NC(=O)c1cc2c3ccccc3ccn2c1-c1ccccc1,i,i,i,-5.7,i,i,i,i,i,i
COc1cc(NC(=O)CN2C(=O)c3ccccc3S2(=O)=O)c(OC)cc1Cl,i,i,i,i,i,nt,nt,nt,nt,nt
Cc1nc2ccc(N)cc2s1,i,i,i,-5.6,i,i,i,i,i,i
SMILES,RGS4 pot,RGS4 inh,MrgX1 ag,MrgX1 antag,MrgX1 PAM,Hep lipid drop,MrgX1 ant reconf,HEK293 Ca flux,HEK293 Ca counter,HEK293 Ca cntr2
Cn1nccc1C(=O)Nc1ccc2c(c1)OCO2,i,i,i,i,i,i,nt,nt,nt,nt
CCc1nc(NC(=O)c2sc(C)nc2C)sc1C(=O)OC,i,i,i,i,i,i,nt,nt,nt,nt
O=C(Nc1cc(C(F)(F)F)ccc1N1CCOCC1)c1ccco1,i,i,i,-4.5,i,i,i,i,i,i
Cc1nn(-c2ccccc2)c(N)c1Sc1cccc([N+](=O)[O-])c1,i,i,i,i,i,i,nt,nt,nt,nt
CC12CCCC[C@@H]1CCC1C2CCC2(C)C1CC[C@@]2(O)CNCCO (stereo partly drawn),i,i,i,-7.77,i,i,i,i,i,i
CCN(CC(=O)Nc1c(F)cccc1F)C(=O)COc1cccc2c1OC(C)(C)C2,i,i,i,-5.44,i,nt,i,i,i,i
N#Cc1ccccc1NC(=O)c1ccc2c(c1)OCCO2,i,i,i,i,i,i,nt,nt,nt,nt
CC1(c2nnc(-c3cccc(Cl)c3)o2)CC(c2ccccc2F)=NO1 (stereo not drawn),i,i,i,i,i,nt,nt,nt,nt,nt
CCCn1c(N)nc2ccccc21,i,i,i,-5.47,i,i,i,i,i,i
Cc1cc(-c2ccccc2)[nH]c(=O)c1S(=O)(=O)c1ccc(Cl)cc1,i,i,i,-8.96,i,nt,i,i,i,i
N#CCc1ccc(OC(=O)c2cccnc2Cl)cc1,i,i,i,i,i,nt,nt,nt,nt,nt
CCN(CC)S(=O)(=O)c1ccc(N2CCCCC2)c(NC(=O)C2CCN(C(=O)c3ccc(F)cc3)CC2)c1,i,i,i,i,i,nt,nt,nt,nt,nt
Cc1ccc(S(=O)(=O)N2[C@@H](c3ccc(Cl)cc3)C(C(=O)O)=CC[C@H]2c2ccc3c(c2)OCO3)cc1,nt,nt,i,i,i,nt,nt,nt,nt,nt
CCN(c1ccc(NC(=O)COC(=O)CCc2cc(OC)c(OC)c(OC)c2)cc1)C(C)C,i,i,nt,nt,nt,i,nt,nt,nt,nt
